Experimental data taken from article PMC3515842 (Journal of medicinal chemistry, 2012).
Values belong to the compound of their own block, whether it stands above or below them.

Columns and labels:
APE1 [1] = molecular target: T1, APE1 (Homo sapiens, UniProt P27695); test: fluorescence-based qHTS assay of APE1 endonuclease activity; type: biochemical; details: for less activity than the corresponding amide analog (4): relative to 4
[2] = molecular target: total AP site incision activity of HeLa whole cell extract (APE1) (Homo sapiens, UniProt P27695); test: HeLa whole cell extract incision assay; type: biochemical; details: for inhibition at 100 µM: read-out: inhibition of the incision activity of HeLa extracts
APE1 [3] = molecular target: T1, APE1; test: enzyme kinetic studies of APE1 incision; type: biochemical; details: for KM increase: 5, 10 or 20 µM inhibitor; for mode of inhibition: Lineweaver-Burk analysis; for kcat decrease: only at the high inhibitor concentration
APE1-DNA complex = APE1-DNA complex (Homo sapiens, UniProt P27695); test: electrophoretic mobility shift assay; type: binding; details: protein pre-treated with 30 µM inhibitor
Outline: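 Recombinant wild-type APE1 (10 ng, ~28 nM) was preincubated 10 min on ice with test compound (1, 3, 10, 30, 100 µM) or 1% DMSO. 32P AP-DNA (100 fmol, 10 nM) was added for 5 min on ice. Complex and free DNA were separated on native 8% PAGE (2 h, 120 V); percent DNA bound was read by phosphorimager.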

HeLa cells = test: MMS and TMZ potentiation / HeLa cell viability assay; type: cell-based, human; details: for IC50: Homo sapiens, read-out: 50% reduction in cell viability as a single agent; for IC50 / concentration of optimal synergy with MMS and TMZ: 24 h; for potentiation of cytotoxic effects of MMS and TMZ / concentration of optimal synergy with MMS and TMZ: MMS 0.4 mM or TMZ 1 mM
Outline: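 HeLa cells in DMEM with 10% FBS, seeded at 6K/well and left overnight to attach. Medium was then replaced with fresh medium holding serial dilutions of test compound (5–30 µM), with or without MMS (0.4 mM) or TMZ (1 mM), for 24 h. Viability was read by CellTiter Glo luminescence after 30 min at room temperature, as percent of DMSO control, normalized to 100% per alkylating agent without compound.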

CYP3A4 = CYP3A4 (Homo sapiens, UniProt P08684); test: CYP3A4 inhibition; type: in vitro ADME
Caco-2 permeability = type: in vitro ADME; details: human, Caco-2, pH 7.4
[4] = in vivo PK analysis, IP administration; details: IP 30 mg/kg, CD1 mice, 24 hour observation

T1 sequence (P27695 whole entry): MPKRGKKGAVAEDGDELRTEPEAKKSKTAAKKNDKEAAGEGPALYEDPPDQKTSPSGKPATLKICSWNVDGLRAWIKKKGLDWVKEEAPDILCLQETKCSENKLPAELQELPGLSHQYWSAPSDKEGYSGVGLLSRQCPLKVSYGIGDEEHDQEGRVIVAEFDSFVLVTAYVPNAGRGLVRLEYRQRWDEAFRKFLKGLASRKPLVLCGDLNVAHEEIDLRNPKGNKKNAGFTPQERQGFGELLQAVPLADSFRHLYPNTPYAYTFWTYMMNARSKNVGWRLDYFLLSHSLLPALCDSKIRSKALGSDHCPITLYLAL
Chain of total AP site incision activity of HeLa whole cell extract (APE1) (P27695 whole entry): as above
Chain of APE1-DNA complex (P27695 whole entry, one chain of several): as the sequence (P27695 whole entry) above
Chain of CYP3A4 (P08684 whole entry, species assumed): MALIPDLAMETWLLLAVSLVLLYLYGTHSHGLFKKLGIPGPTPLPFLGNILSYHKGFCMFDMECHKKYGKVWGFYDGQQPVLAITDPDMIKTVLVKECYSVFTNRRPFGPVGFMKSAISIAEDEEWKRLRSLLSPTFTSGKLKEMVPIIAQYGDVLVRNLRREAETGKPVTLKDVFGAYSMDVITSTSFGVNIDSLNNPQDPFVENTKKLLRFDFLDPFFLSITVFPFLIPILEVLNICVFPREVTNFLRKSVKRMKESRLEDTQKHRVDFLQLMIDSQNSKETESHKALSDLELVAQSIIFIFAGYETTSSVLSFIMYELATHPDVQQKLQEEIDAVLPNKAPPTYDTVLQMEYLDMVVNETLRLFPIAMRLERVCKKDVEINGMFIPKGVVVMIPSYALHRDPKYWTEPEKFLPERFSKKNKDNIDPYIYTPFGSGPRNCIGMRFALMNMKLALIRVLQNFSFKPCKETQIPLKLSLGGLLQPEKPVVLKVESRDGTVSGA

loss in activity (APE1 [1]; relative to lead compound 3): 10 fold
SMILES: CC(=O)Nc1sc2c(c1-c1nc3ccccc3o1)CCN(C(C)C)C2 [Compound 23]

activity against APE1 in the qHTS assay, in words (APE1 [1]): activity comparable to the lead compound
SMILES: CC(=O)Nc1sc2c(c1-c1nc(-c3ccccc3)cs1)CCN(C(C)C)C2 [Compound 24]

activity against APE1 in the qHTS assay, in words (APE1 [1]): completely inactive
SMILES: CC(=O)Nc1sc2cnccc2c1-c1nc2ccccc2s1 [Compound 50]

activity against APE1 in the qHTS assay, in words (APE1 [1]): greatly diminished activity
SMILES: CC(=O)Nc1sc2c(c1-c1nccs1)CCNC2 [Compound 20]

activity against APE1 in the qHTS assay, in words (APE1 [1]): complete loss of activity
SMILES: O=C(O)c1sc2c(c1-c1nc3ccccc3s1)CCNC2 [Compound 42]

activity against APE1 in the qHTS assay, in words (APE1 [1]): completely inactive
SMILES: Cc1nnc(-c2sc3c(c2-c2nc4ccccc4s2)CCNC3)o1 [Compound 43]

activity against APE1 in the qHTS assay, in words (APE1 [1]): only modest efficacy
SMILES: CC(=O)Nc1sc2c(c1-c1nc3ccccc3s1)CNCC2 [Compound 53]

inhibition at 100 µM [2]: ~100%
SMILES: CC(=O)Nc1sc2c(c1-c1nc3ccccc3s1)CCN(C(C)C)CC2 [Compound 55]

activity against APE1 in the qHTS assay, in words (APE1 [1]): greatly diminished activity
SMILES: CC(=O)Nc1sc2c(c1-c1ncco1)CCNC2 [Compound 19]

activity against APE1 in the qHTS assay, in words (APE1 [1]): complete loss of activity
SMILES: COC(=O)c1sc2c(c1-c1nc3ccccc3s1)CCNC2 [Compound 41]

activity against APE1 in the qHTS assay, in words (APE1 [1]): modest activity
less activity than the corresponding amide analog (4) (APE1 [1]): approximately 8 fold
SMILES: Cc1nnc(Nc2sc3c(c2-c2nc4ccccc4s2)CCNC3)o1 [Compound 45]

activity against APE1 in the qHTS assay, in words (APE1 [1]): completely inactive
SMILES: Cc1noc(-c2sc3c(c2-c2nc4ccccc4s2)CCNC3)n1 [Compound 44]

activity against APE1 in the qHTS assay, in words (APE1 [1]): inactive
SMILES: O=C(CCc1ccccc1)Nc1sc2c(c1-c1nc3ccccc3s1)CCNC2 [Compound 30]

activity against APE1 in the qHTS assay, in words (APE1 [1]): modest activity
less activity than the corresponding amide analog (4) (APE1 [1]): approximately 8 fold
SMILES: Cc1noc(Nc2sc3c(c2-c2nc4ccccc4s2)CCNC3)n1 [Compound 46]

activity against APE1 in the qHTS assay, in words (APE1 [1]): inactive
SMILES: CC(C)(C)C(=O)Nc1sc2c(c1-c1nc3ccccc3s1)CCNC2 [Compound 26]

Continued, compound first:

SMILES: CC(=O)Nc1sc2c(c1-c1cc3ccccc3o1)CCNC2 [Compound 17]
activity against APE1 in the qHTS assay, in words (APE1 [1]): greatly diminished activity

SMILES: CC(=O)Nc1sc2c(c1-c1nc3ccccc3s1)CCSC2 [Compound 48]
activity against APE1 in the qHTS assay, in words (APE1 [1]): still active against APE1, albeit only at the highest concentration

SMILES: CC(=O)Nc1sc2c(c1-c1nc3ccccc3s1)CCNC2 [Compound 4]
inhibition at 100 µM [2]: ~100%

SMILES: CC(=O)Nc1sc2c(c1-c1nc3ccccc3s1)CCN(C(C)=O)C2 [Compound 8]
activity against APE1 in the qHTS assay, in words (APE1 [1]): significant loss of activity

SMILES: CC(=O)Nc1sc2c(c1-c1nc3ccccc3s1)CCN(C(C)C)C2 [Compound 3, N-(3-(benzo[d]thiazol-2-yl)-6-isopropyl-4,5,6,7-tetrahydrothieno[2,3-c]pyridin-2-yl)acetamide]
inhibition at 100 µM [2]: ~100%
KM increase (APE1 [3]): ≤ 4 fold
mode of inhibition (APE1 [3]): competitive inhibitors
kcat decrease (APE1 [3]): less than 6 fold
APE1-DNA binary complex (APE1-DNA complex): essentially absent
IC50 (HeLa cells): ~15 µM
potentiation of cytotoxic effects of MMS and TMZ (HeLa cells): greatly potentiated
concentration of optimal synergy with MMS and TMZ (HeLa cells): 5 to 10 µM
CYP3A4 (inh. @ 10 µM) (CYP3A4): 53%
Papp (Caco-2 permeability): 500 ×10⁻⁶ cm/s
tolerability [4]: well tolerated by the animals, with no adverse effects noted

SMILES: CC(=O)Nc1sc2c(c1-c1ccco1)CCNC2 [Compound 13]
activity against APE1 in the qHTS assay, in words (APE1 [1]): greatly diminished activity

SMILES: CC(=O)Nc1sc2c(c1-c1nc3ccccc3s1)CNC2 [Compound 52, N-(3-(benzo[d]thiazol-2-yl)-5,6-dihydro-4H-thieno[2,3-c]pyrrol-2-yl)acetamide]
IC50 (APE1 [1]): 3.1 µM
inhibition of HeLa whole cell extract AP site incision ([2]; 10 µM inhibitor): almost complete inhibition
inhibition at 100 µM [2]: ~100%
KM increase (APE1 [3]): up to 10 fold
mode of inhibition (APE1 [3]): competitive inhibitors
kcat decrease (APE1 [3]): less than 6 fold
APE1-DNA binary complex (APE1-DNA complex): essentially absent
IC50 (HeLa cells): ~30 µM
potentiation of cytotoxic effects of MMS and TMZ (HeLa cells): greatly potentiated
concentration of optimal synergy with MMS and TMZ (HeLa cells): 10 to 15 µM
Papp (Caco-2 permeability): 680 ×10⁻⁶ cm/s
tolerability [4]: well tolerated by the animals, with no adverse effects noted

SMILES: CC(=O)Nc1sc2c(c1-c1cc3ccccc3s1)CCNC2 [Compound 15]
activity against APE1 in the qHTS assay, in words (APE1 [1]): greatly diminished activity

SMILES: CC(=O)Nc1sc2c(c1-c1cccs1)CCNC2 [Compound 14]
activity against APE1 in the qHTS assay, in words (APE1 [1]): greatly diminished activity

SMILES: CC(=O)Nc1sc2c(c1-c1nc3ccccc3s1)CCN(C(=O)OC(C)(C)C)C2 [Compound 5]
activity against APE1 in the qHTS assay, in words (APE1 [1]): significant loss of activity

SMILES: CC(=O)Nc1sc2c(c1-c1nc3ccccc3s1)CCOC2 [Compound 47]
activity against APE1 in the qHTS assay, in words (APE1 [1]): still active against APE1, albeit only at the highest concentration
